Measured values from ChEMBL document CHEMBL1125678, “Quinazolineacetic acids and related analogues as aldose reductase inhibitors” (J Med Chem, 1991).

How the values were obtained:
[1] = target: Aldo-keto reductase family 1 member B1 (Bos taurus) (UniProt P16116); assay: In vitro inhibition of aldose reductase in partially purified bovine lens preparation at a concentration of 10e -7M.
How it was run: (§1)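 Enzyme from bovine lens, partially purified by the cited method with the final chromatographic step omitted. DL-Glyceraldehyde was the substrate. Test compounds were run in duplicate at 1×10⁻⁵, 1×10⁻⁶, 1×10⁻⁷ or 4×10⁻⁸ M. Values are % inhibition of enzymatic activity.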

Rattus norvegicus [2] = assay: In vivo inhibition of galactitol accumulation in the diaphragm of rats fed 20% galactose for 4 day at 103 mg/kg/day dose; format: functional
How it was run: (§2)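 Male Sprague-Dawley rats (50–70 g) in groups of six were fed chow with 20% (w/w) galactose. Controls received 20% glucose instead. Test compound was mixed into the diet, and dose was calculated from actual food intake. Rats were killed by decapitation after 4 days. Result is % lowering of tissue galactitol versus galactose-fed controls, as the mean of six animals, compared by Dunnett's multiple comparison.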

Rattus norvegicus [3] = assay: In vivo inhibition of galactitol accumulation in the sciatic nerve of rats fed 20% galactose for 4 day at 95 mg/kg/day dose; NS= No Significant inhibition of polyol accumulation; format: functional, organism-based
[4] = target: Aldo-keto reductase family 1 member B1 (Bos taurus) (UniProt P16116); assay: In vitro inhibition of aldose reductase in partially purified bovine lens preparation at a concentration of 4*10e -8M.; how it was run: as §1
[5] = target: Aldo-keto reductase family 1 member B1 (Bos taurus) (UniProt P16116); assay: (§3) In vitro inhibition of aldose reductase in partially purified bovine lens preparation at a concentration of 10e -6M.; format: functional; how it was run: as §1
Rattus norvegicus [6] = assay: In vivo inhibition of galactitol accumulation in the sciatic nerve of rats fed 20% galactose for 4 day at 58 mg/kg/day dose; NS = No Significant inhibition of polyol accumulation; format: functional, organism-based; how it was run: as §2
Rattus norvegicus [7] = assay: In vivo inhibition of galactitol accumulation in the diaphragm of rats fed 20% galactose for 4 day at 58 mg/kg/day dose; NS = No Significant inhibition of polyol accumulation; format: functional, organism-based; how it was run: as §2
Rattus norvegicus [8] = assay: In vivo inhibition of galactitol accumulation in the sciatic nerve of rats fed 20% galactose for 4 day at 91 mg/kg/day dose; NS = No Significant inhibition of polyol accumulation; format: functional, organism-based; how it was run: as §2
Rattus norvegicus [9] = assay: In vivo inhibition of galactitol accumulation in the diaphragm of rats fed 20% galactose for 4 day at 91 mg/kg/day dose; NS = No Significant inhibition of polyol accumulation; format: functional, organism-based; how it was run: as §2
[10] = target: Aldo-keto reductase family 1 member B1 (Bos taurus) (UniProt P16116); assay: In vitro inhibition of aldose reductase in partially purified bovine lens preparation at a concentration of 10e-6 M.; how it was run: as §1
Rattus norvegicus [11] = assay: In vivo inhibition of galactitol accumulation in the diaphragm of rats fed 20% galactose for 4 day at 102 mg/kg/day dose; format: functional; how it was run: as §2
Rattus norvegicus [12] = assay: In vivo inhibition of galactitol accumulation in the sciatic nerve of rats fed 20% galactose for 4 day at 102 mg/kg/day dose; format: functional; how it was run: as §2
[13] = target: Aldo-keto reductase family 1 member B1 (Bos taurus) (UniProt P16116); assay: as §3; how it was run: as §1
Rattus norvegicus [14] = assay: In vivo inhibition of galactitol accumulation in the sciatic nerve of rats fed 20% galactose for 4 day at 115 mg/kg/day dose; format: functional; how it was run: as §2
Rattus norvegicus [15] = assay: In vivo inhibition of galactitol accumulation in the diaphragm of rats fed 20% galactose for 4 day at 115 mg/kg/day dose; format: functional; how it was run: as §2
Rattus norvegicus [16] = assay: In vivo inhibition of galactitol accumulation in the diaphragm of rats fed 20% galactose for 4 day at 105 mg/kg/day dose; NS = No Significant inhibition of polyol accumulation; format: functional, organism-based; how it was run: as §2
Rattus norvegicus [17] = assay: In vivo inhibition of galactitol accumulation in the sciatic nerve of rats fed 20% galactose for 4 day at 105 mg/kg/day dose; NS = No Significant inhibition of polyol accumulation; format: functional, organism-based; how it was run: as §2
Rattus norvegicus [18] = assay: In vivo inhibition of galactitol accumulation in the sciatic nerve of rats fed 20% galactose for 4 day at 100 mg/kg/day dose; format: functional; how it was run: as §2
Rattus norvegicus [19] = assay: In vivo inhibition of galactitol accumulation in the diaphragm of rats fed 20% galactose for 4 day at 100 mg/kg/day dose; format: functional; how it was run: as §2
Rattus norvegicus [20] = assay: In vivo inhibition of galactitol accumulation in the sciatic nerve of rats fed 20% galactose for 4 day at 100 mg/kg/day dose; NS = No Significant inhibition of polyol accumulation; format: functional, organism-based; how it was run: as §2
Rattus norvegicus [21] = assay: In vivo inhibition of galactitol accumulation in the sciatic nerve of rats fed 20% galactose for 4 day at 77 mg/kg/day dose; NS = No Significant inhibition of polyol accumulation; format: functional, organism-based; how it was run: as §2
Rattus norvegicus [22] = assay: In vivo inhibition of galactitol accumulation in the diaphragm of rats fed 20% galactose for 4 day at 77 mg/kg/day dose; NS = No Significant inhibition of polyol accumulation; format: functional, organism-based; how it was run: as §2
[23] = target: Aldo-keto reductase family 1 member B1 (Bos taurus) (UniProt P16116); assay: in vitro inhibition of Aldose reductase in partially purified bovine lens preparation at a concentration of 10e-6 M.
Rattus norvegicus [24] = assay: In vivo inhibition of galactitol accumulation in the sciatic nerve of rats fed 20% galactose for 4 day at 92 mg/kg/day dose; format: functional
Rattus norvegicus [25] = assay: In vivo inhibition of galactitol accumulation in the diaphragm of rats fed 20% galactose for 4 day at 92 mg/kg/day dose; format: functional; how it was run: as §2
Rattus norvegicus [26] = assay: In vivo inhibition of galactitol accumulation in the sciatic nerve of rats fed 20% galactose for 4 day at 90 mg/kg/day dose; NS = No Significant inhibition of polyol accumulation; format: functional, organism-based; how it was run: as §2
[27] = target: Aldo-keto reductase family 1 member B1 (Bos taurus) (UniProt P16116); assay: in vitro inhibition of aldose reductase in partially purified bovine lens preparation at a concentration of 10e -5M.
Rattus norvegicus [28] = assay: In vivo inhibition of galactitol accumulation in the diaphragm of rats fed 20% galactose for 4 day at 90 mg/kg/day dose; NS = No Significant inhibition of polyol accumulation; format: functional, organism-based; how it was run: as §2
Rattus norvegicus [29] = assay: In vivo inhibition of galactitol accumulation in the sciatic nerve of rats fed 20% galactose for 4 day at 96 mg/kg/day dose; format: functional
Rattus norvegicus [30] = assay: In vivo inhibition of galactitol accumulation in the diaphragm of rats fed 20% galactose for 4 day at 96 mg/kg/day dose; format: functional; how it was run: as §2
[31] = target: Aldo-keto reductase family 1 member B1 (Bos taurus) (UniProt P16116); assay: In vitro inhibition of Aldose reductase in partially purified bovine lens preparation at a concentration of 10e -7M.; how it was run: as §1
[32] = target: Aldo-keto reductase family 1 member B1 (Bos taurus) (UniProt P16116); assay: In vitro inhibition of Aldose reductase in partially purified bovine lens preparation at a concentration of 4*10e -8M.; how it was run: as §1
Rattus norvegicus [33] = assay: in vivo inhibition of galactitol accumulation in the sciatic nerve of rats fed 20% galactose for 4 day; settings: 96 h

O=C(O)Cn1c(=O)c2ccc(F)cc2n(Cc2ccc(Br)cc2F)c1=O was tested, and the inhibition [1] was 74%, the Lowering (Rattus norvegicus [2]) was 63% and the Lowering (Rattus norvegicus [3]) was “Not significant”. The inhibition [4] was 53%.

For Cc1c(-c2ccccc2)n(Cc2ccc(Cl)c(Cl)c2)c(=O)n(CC(=O)O)c1=O, the inhibition [5] was 68%, the Lowering (Rattus norvegicus [6]) was “Not significant” and the inhibition [1] was 22%. For the same molecule, the inhibition [4] was 16% and the Lowering (Rattus norvegicus [7]) was “Not significant”.

For O=C(O)Cn1c(C(F)(F)F)nc2ccc(Br)cc2c1=O, the Lowering (Rattus norvegicus [8]) was “Not significant”, the inhibition [1] was 23% and the Lowering (Rattus norvegicus [9]) was “Not significant”. For the same molecule, the inhibition [10] was 45%.

Work on Cc1ccc2c(c1)c(=O)n(CC(=O)O)c(=O)n2Cc1ccc(Cl)c(Cl)c1 yielded a Lowering (Rattus norvegicus [11]) of 76%, an inhibition [1] of 80% and an inhibition [4] of 40%. For the same molecule, the Lowering (Rattus norvegicus [12]) was 65%.

With CC(c1ccccc1)n1c(=O)n(CC(=O)O)c(=O)c2cc(Br)ccc21 (stereo not given) the inhibition [13] was 34% and the Lowering (Rattus norvegicus [3]) was “Not significant”.

For O=C(O)Cn1c(=O)c2ccccc2n(Cc2ccc(Br)cc2F)c1=O, the inhibition [1] was 71%, the Lowering (Rattus norvegicus [14]) was 54% and the inhibition [4] was 34%. For the same molecule, the Lowering (Rattus norvegicus [15]) was 58%.

In the case of O=C(O)Cn1c(=O)c2sccc2n(Cc2ccc(Br)cc2F)c1=O, the inhibition [1] is reported as 68%, the Lowering (Rattus norvegicus [16]) is reported as “Not significant” and the inhibition [4] is reported as 43%. The Lowering (Rattus norvegicus [17]) was “Not significant”.

O=C(O)Cn1c(=O)c2cc(Br)ccc2n(Cc2ccc(Br)cc2)c1=O gave an inhibition [1] of 59%, a Lowering (Rattus norvegicus [18]) of 24% and a Lowering (Rattus norvegicus [19]) of 36%. It also gave an inhibition [4] of 39%.

With O=C(O)Cn1c(=O)c2c3c(sc2n(Cc2ccc(Cl)c(Cl)c2)c1=O)CCCC3 the inhibition [1] was 86%, the Lowering (Rattus norvegicus [19]) was 19% and the inhibition [4] was 63%. The Lowering (Rattus norvegicus [20]) was “Not significant”.

With O=C(O)Cn1cnc2ccc(Br)cc2c1=O the Lowering (Rattus norvegicus [21]) was “Not significant”, the Lowering (Rattus norvegicus [22]) was “Not significant” and the inhibition [23] was 32%.

In the case of O=C(O)Cn1c(=O)c2cc(Br)ccc2n(Cc2ccc(Cl)c(Cl)c2)c1=O, the inhibition [1] is reported as 83%, the Lowering (Rattus norvegicus [24]) is reported as 62% and the inhibition [4] is reported as 47%. For the same molecule, the Lowering (Rattus norvegicus [25]) was 78%.

In the case of CC(C)c1nc2ccc(Br)cc2c(=O)n1CC(=O)O, the Lowering (Rattus norvegicus [26]) is reported as “Not significant”, the inhibition [27] is reported as 40% and the Lowering (Rattus norvegicus [28]) is reported as “Not significant”.

Molecule O=C(O)Cn1c2ccccc2c(=O)n1Cc1ccc(Br)cc1F has a Lowering (Rattus norvegicus [29]) of 25%, a Lowering (Rattus norvegicus [30]) of 51% and an inhibition [31] of 42%. It also gave an inhibition [32] of 28%.

Molecule COc1ccc2c(C(=S)N(C)CC(=O)O)cccc2c1C(F)(F)F [TOLRESTAT] has an ED50 (Rattus norvegicus [33]) of 6.4 mg/kg/day.
